# Screening data deposited in PubChem BioAssay by Broad Institute.
# CDK5 inh – inhibitors of human CDK5/p35 kinase; Q00535+Q15078; Recombinant CDK5/p35, ADP-Glo luminescence, 60 min; inhibition, % at 10 µM; actives 0.01% (n = 330,000); AID 488839;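 active means highest replicate inhibition of at least 50% and at least 75% of replicates reaching 50%; inconclusive means only one of the two criteria met; inactive means both criteria failed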;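 further: plate controls were DMSO neutral control for no effect and GW8510 at 10 µM for full effect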
# Dyrk1A ADPGlo – inhibitors of rat Dyrk1A kinase. Q63470. actives 0.43% (n = 310,000). ADP-Glo luminescence, NFATc1 peptide. inhibition, % at 12.5 µM;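 further: plate controls were vehicle with enzyme for no effect and no enzyme for full effect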
# dFosB act-1 – mouse delta FosB homodimer activation; purified delta FosB, TAMRA-CDK5 oligo fluorescence polarization; percent of positive-control signal above neutral wells; activation, % at 25 µM; actives 0.99% (n = 340,000); AID 493131;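 active means mean activation above about 17%, with every replicate also reaching it, limit read from the data, passing the limit was not always enough; inconclusive means only one of the two conditions met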
# NSD2 HMT inh – inhibitors of human histone methyltransferase NSD2; inhibition, % at 12.5 µM; O96028; actives 0.54% (n = 310,000); NSD2 peptide methylation, AlphaScreen, 120 min
# SR-BI DiI inh – blocks mouse SR-BI lipid uptake from DiI-HDL; AID 488896; Q61009; actives 0.96% (n = 320,000); inhibition, % at 12.5 µM; ldlA[mSR-BI] CHO cells, DiI-HDL uptake fluorescence, 3 h;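 active means mean replicate inhibition of at least 70% and a set share of replicates each scoring 70 or more; inconclusive means meets just one of the two criteria; inactive means fails both criteria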;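 further: 0% = median of neutral control wells and 100% = median of positive control wells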
# Target sequence (Q61009 whole entry, looked up): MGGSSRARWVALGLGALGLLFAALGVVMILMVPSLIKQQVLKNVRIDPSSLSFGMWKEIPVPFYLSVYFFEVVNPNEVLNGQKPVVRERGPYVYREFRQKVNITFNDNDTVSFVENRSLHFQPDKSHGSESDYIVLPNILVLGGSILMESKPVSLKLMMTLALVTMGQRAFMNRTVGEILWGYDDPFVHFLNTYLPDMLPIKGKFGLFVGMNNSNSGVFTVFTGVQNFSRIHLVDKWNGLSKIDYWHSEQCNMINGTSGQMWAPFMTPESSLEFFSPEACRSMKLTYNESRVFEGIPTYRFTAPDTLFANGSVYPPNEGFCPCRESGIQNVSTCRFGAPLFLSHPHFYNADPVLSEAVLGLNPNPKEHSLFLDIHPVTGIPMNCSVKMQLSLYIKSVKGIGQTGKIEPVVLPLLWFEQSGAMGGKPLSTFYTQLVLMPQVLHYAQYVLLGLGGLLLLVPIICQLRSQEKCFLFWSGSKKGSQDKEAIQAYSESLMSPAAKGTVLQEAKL
# SR-BI DiI-HDL act – SR-BI HDL lipid transfer activation; CHO ldlA[mSR-BI] cells, DiI-HDL uptake fluorescence, 3 h; 100 = double the neutral-control signal; actives 0.096% (n = 320,000); activation, % at 12.5 µM;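 active means mean replicate activation of at least 60% and every replicate at or above 60%; inconclusive means mean or all-replicate condition met, but not both; inactive means mean below 60% and not all replicates reaching 60%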;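 further: 0% = median plate neutral-control signal and 100% = twice that signal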
#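 Test system: SR-BI-overexpressing, LDLR-lacking CHO cells. Measured by: DiI fluorescence, bottom read. Medium: Ham's F12 with 0.5% BSA, HEPES 25 mM, pH 7.4. Timing: 3 h uptake period with compound, 37 °C.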
# dFosB act-2 – activators of mouse delta FosB homodimer DNA binding | shares compounds with dFosB act-1 | purified delta FosB, TAMRA-CDK5 oligo fluorescence polarization; normalised: neutral wells 0, positive control 100 | activation, % at 24.9 µM | 2,400 tested, under 10 active | AID 588690;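 active means highest replicate activation at or above 34% and every replicate reaching that threshold; inconclusive means meets only one of the two criteria; inactive means meets neither criterion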;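 further: higher polarization means more probe DNA bound by delta FosB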
# The depositor's hits bear a star; ? = inconclusive; . = no result shown. This is a sample that favours compounds with a hit; in the whole collection about 2.5% have one here. Unless noted, no stated cut-off is given here; in the data, active means inhibition above about 50%; inactive means the rest.
SMILES,CDK5 inh,Dyrk1A ADPGlo,dFosB act-1,NSD2 HMT inh,SR-BI DiI inh,SR-BI DiI-HDL act,dFosB act-2
Cc1ccc(NC(=O)CSc2nc3nc(C)cc(C)c3c(=O)[nH]2)cc1,-0.3,-4.1,22.1*,-1.3,-16.1,16.1,3.8
c1ccc(Nc2nc(NCC3CCCO3)c3ccccc3n2)cc1 (stereo unspecified),-0.5,16.3,-9.0,-9.8,3.7,-3.7,.
COCC(C)NC(=O)c1ccc(CN2CCc3ccccc3C2)cc1 (stereo unspecified),0.6,-3.5,3.2,7.1,17.9,4.7,.
Cc1cc(C)c2nc(/N=C(\N)NC(=O)Nc3ccccc3)nc(C)c2c1,0.3,4.6,51.9*,-0.9,1.7,-1.7,1.5
S=C(c1cn(CCOc2cccc3ccccc23)c2ccccc12)N1CCCC1,-1.7,-1.9,27.2*,-2.5,24.7,-24.7,1.3
Cc1ccc2c(CC(=O)N(C)c3c(N)n(Cc4ccccc4)c(=O)[nH]c3=O)coc2c1,-0.9,-6.1,-5.2,-1.6,-43.6,43.6,.
CC1CCCC(C)N1CC(O)COCc1ccccc1F (stereo unspecified),0.8,-0.3,1.8,15.3,-16.9,16.9,.
CCCC(=O)NC(=S)Nc1c(C)cc(Br)cc1C,0.8,2.7,-6.5,8.6,-7.0,7.0,.
O=C(Oc1coc(CSc2nnc(NC(=O)C3CC3)s2)cc1=O)c1ccccc1,0.0,3.6,23.2*,3.4,-46.3,46.3,-10.9
CSCCC(NC(=O)COc1ccccc1)C(=O)N(C)CC(=O)Nc1c(C)cccc1C (stereo unspecified),0.8,7.3,-11.9,-0.6,-23.0,23.0,.
Cc1cnc(C(=O)N2CCN(S(=O)(=O)c3ccc(F)c(F)c3F)CC2)cn1,0.6,.,19.1*,3.9,-11.7,11.6,-2.2
CC1(C)Cc2c(sc(NC(=O)COc3ccc(Cl)cc3)c2C(N)=O)C(C)(C)N1,0.1,-3.3,79.8*,-3.2,-15.7,15.7,1.9
O=C(NCCO)[C@H](Cc1ccccc1)NC1(C(=O)NCCN2CCOCC2)CCCCC1,.,.,.,-1.8,.,.,.
O=C(Nc1ccc(NC(=O)c2sc3ccccc3c2Cl)cc1Cl)c1ccco1,-0.9,-0.6,41.0*,0.4,67.0,-67.0,3.2
O=C(Nc1ccc(Cl)c(-c2nc3ccccc3[nH]2)c1)c1ccc2c(c1)OCO2,-1.6,1.7,-11.8,-0.6,52.6,-52.6,.
O=C(Nc1ccccc1Cl)c1ccc(-n2cccn2)c([N+](=O)[O-])c1,-4.0,-5.2,-5.8,1.5,2.2,-2.2,.
CCc1ccccc1NC(=O)c1cccc(NC(=O)/C=C/c2ccco2)c1,1.3,.,-3.9,-0.4,27.8,-27.8,.
Cc1cc2oc(C(=O)Nc3nonc3C)c(C)c2cc1C,1.0,-6.1,20.0*,0.6,-3.2,3.2,2.3
COC(=O)c1nn(-c2ccccc2)nc1-c1nn(-c2ccccc2)nc1C(=O)OC,0.3,-0.4,22.7*,-1.2,24.5,-24.5,2.8
CCOC(=O)c1c(-c2ccc(C)cc2)csc1NC(=O)/C(C#N)=C/c1ccc(O)c(OC)c1,-2.0,-4.6,-3.1,9.0,33.6,-33.6,.
COc1ccc(C2C(=O)c3ccccc3C2=O)cc1OC,-0.1,-2.2,-2.2,-2.7,-19.2,19.2,.
Cc1ccc(OCC(=O)NNC(=O)CCC(=O)NCc2ccccc2)cc1,-1.2,5.5,5.8,-1.7,-3.3,3.3,.
CCC(Sc1ccc2nnc(CCNS(=O)(=O)c3ccc(OC)cc3)n2n1)C(=O)OC (stereo unspecified),-2.9,-5.8,-10.7,1.4,-23.8,23.8,.
CCOC(=O)c1cnc(SCC(=O)Nc2cc(OC)cc(OC)c2)nc1N,0.0,-5.0,-0.5,6.9,-0.8,0.8,.
Cc1cccc(C)c1NC(=O)CN1C(=O)CCSc2ccc(S(=O)(=O)N3CCCC3)cc21,-1.9,-9.3,47.7*,-1.1,-4.7,4.7,-0.1
SMILES,CDK5 inh,Dyrk1A ADPGlo,dFosB act-1,NSD2 HMT inh,SR-BI DiI inh,SR-BI DiI-HDL act,dFosB act-2
COc1cccc(-c2nc(C(N)=O)c3[nH]c(=O)n(-c4cccc(Cl)c4)c3n2)c1OC,3.6,8.9,-23.5,.,1.4,-1.4,.
COCCCNC(=O)Cn1nnc(-c2ccc(NC(=O)c3ccc(F)cc3)cc2)n1,-4.2,5.3,35.5*,-3.5,20.0,-20.0,8.5
O=C(CSc1nnc2c(n1)[nH]c1ccc(S(=O)(=O)N3CCOCC3)cc12)Nc1ccccc1Cl,-0.1,1.1,25.8*,2.8,15.0,-15.0,-0.8
c1ccc(-c2ccc(C3=Nn4c(nnc4-c4ccccc4)SC3)cc2)cc1,.,.,.,0.4,.,.,.
Cc1cc(C)cc(N(CC(=O)NC2CCC(C)CC2)S(=O)(=O)c2ccc(Cl)s2)c1 (stereo unspecified),.,.,.,-1.5,.,.,.
CCN(CC)CCNc1ncnc2c1sc1nc(N3CCOCC3)c3c(c12)CCCC3,-1.0,.,31.0*,29.2,-2.9,2.9,-5.8
COc1cc(/C=C2\CC/C(=C\c3cc(OC)c(OC)c(OC)c3)C2=O)cc(OC)c1OC,0.5,3.5,-6.7,2.0,?,-70.1,.
Cn1c(=O)c2c(ncn2CC(=O)N2CCN(S(=O)(=O)c3ccccc3)CC2)n(C)c1=O,2.8,-0.5,-6.5,1.3,-17.7,17.7,.
CCC(Oc1ccc(C)cc1)C(=O)Nc1ccc(S(=O)(=O)Nc2cc(C)on2)cc1 (stereo unspecified),-1.5,-1.6,-6.6,-1.9,.,.,.
Cc1ccc(NC(=O)Cn2nnc(C(=O)NCCc3ccccc3)c2N)c(C)c1,1.1,3.7,28.8*,-2.0,-22.1,22.1,-10.0
C#CCN1C(=O)[C@]2(OCCC=C[C@H]2C)c2ccccc21,.,.,.,-0.2,.,.,.
O=C(c1ccc(N2CCN(C(=O)c3ccc(F)cc3F)CC2)cc1)c1cccc(F)c1,1.8,3.6,2.1,-6.3,44.8,-44.8,.
CNS(=O)(=O)c1ccc(NC(=O)c2cc(-c3ccncc3)nc3ccc(Cl)cc23)cc1,-0.1,-5.1,68.6*,1.7,60.6,-60.6,-1.1
CCc1nonc1NC(=O)c1oc2ccc(F)cc2c1C,-0.2,1.5,34.8*,-5.2,-6.4,6.4,0.7
Cn1cc(/C=C(\C#N)C(=O)Nc2cccc([N+](=O)[O-])c2)c2ccccc21,0.4,-5.2,45.1*,0.1,1.4,-1.4,3.6
CCc1cccc2c(C(=O)COC(=O)c3ccc(O)cc3)c[nH]c12,1.9,2.5,35.9*,2.0,38.4,-38.4,3.9
CN1CCN(c2nc(-c3cccnc3)nc3ccccc23)CC1,0.8,17.9,-23.2,8.2,-4.5,4.5,.
COc1ccc2nc(C)cc(SCC(=O)Nc3c(C)cccc3C)c2c1,0.8,-1.4,73.3*,-2.3,20.2,-20.2,-4.4
Cc1ccc(-n2c(SCC(=O)Nc3cc(C)on3)nc3c([nH]c4ccccc43)c2=O)cc1,0.0,-0.9,25.6*,.,20.1,-20.1,3.3
COc1ccc(OCC(O)CN2CCC(CN3C(=O)c4cccc5cccc(c45)C3=O)CC2)cc1 (stereo unspecified),1.3,16.5,44.7*,4.8,77.1*,-77.1,2.1
